# The list is not random: actives were taken first. Their share in the collection is about 7.9%.
# JNK3 blocker: blocks human JNK3 kinase activity; P53779; purified JNK3 kinase activity, HTS; inhibition, % at 8 µM; hit rate 0.61% among 60,000; AID 746; in the data active means inhibition above about 17%;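 further: 0% = DMSO and 100% = reference inhibitor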
# Target sequence (P53779 whole entry, looked up): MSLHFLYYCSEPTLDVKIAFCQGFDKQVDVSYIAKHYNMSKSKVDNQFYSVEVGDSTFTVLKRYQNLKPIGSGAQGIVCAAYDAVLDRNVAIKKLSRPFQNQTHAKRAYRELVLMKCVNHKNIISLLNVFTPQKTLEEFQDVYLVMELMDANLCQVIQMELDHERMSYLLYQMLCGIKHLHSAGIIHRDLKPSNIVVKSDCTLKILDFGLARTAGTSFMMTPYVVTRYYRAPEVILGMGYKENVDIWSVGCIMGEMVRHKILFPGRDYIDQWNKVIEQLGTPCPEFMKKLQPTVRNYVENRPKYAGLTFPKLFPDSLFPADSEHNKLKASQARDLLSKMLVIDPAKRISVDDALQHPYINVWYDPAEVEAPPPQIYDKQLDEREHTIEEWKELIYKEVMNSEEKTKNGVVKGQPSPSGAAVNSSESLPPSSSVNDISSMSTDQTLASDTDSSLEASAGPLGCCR
# SF-1 act: SF-1 (human) activation. CHO-K1 Gal4-SF-1 LBD luciferase reporter; % increase over DMSO SF-1-specific signal. AID 522. activation, % at 10 µM. hit rate 1.9% among 65,000. Q13285;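 active means activation above the mean activation of all tested compounds plus 3 SD, cut at about 50% in these data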
#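 Test system: CHO-K1 cells co-transfected with Gal4 DBD–human SF-1 LBD, 5xGal4 luciferase reporter. Quantity: 4,000 cells per well. Compound: 10 µM only. Incubation: compound added 1 h post-seeding, 20 h exposure at 37 °C, 5% CO2. Detection: SteadyLite luciferase luminescence. Replication: one test per compound.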
# RORA act: activators of human nuclear receptor RORA | P35398 | CHO-K1 Gal4-RORA LBD luciferase reporter, luminescence; percent increase over mock-subtracted basal signal | activation, % at 10 µM | hit rate 1.5% among 65,000 | AID 560;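 active means activation above the mean of all tested compounds plus 3 SD, cut at about 49% in these data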;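 further: 0% = DMSO-treated RORA cells and 100% = added signal equal to DMSO minus mock-transfected cells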
# HEK293 NFkB inh: lowers PMA/ionomycin-induced NF-kB signal in HEK293 cells. HEK-293 NF-kB luciferase reporter, luminescence. inhibition, % at 3 µM. hit rate 0.21% among 62,000. AID 465;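 active means inhibition above the mean of all tested compounds plus 3 SD, cut at about 40% in these data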;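 further: 0% = stimulated DMSO wells and 100% = 10 µM reference inhibitor 5653914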
#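 Reagent: PMA plus ionomycin mix as NF-kB-activating stimulus. Assay system: NF-kB luciferase reporter HEK-293 cells. Technique: luminescence from luciferase substrate reagent. Incubation: 1 h compound pre-incubation, 16 h PMA/ionomycin at 37 °C. Benchmarks: DMSO only as uninhibited control, 10 µM reference inhibitor as full inhibition. Repeats: tested once.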
# D1 allo mod: allosterically modulates the human D1 dopamine receptor; B-score at 10 µM; P21728; hit rate 5.9% among 58,000; HEK293 D1, CRE-luciferase, dopamine EC30 potentiation; actives deviate in either direction;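 active means luminescence count or its row- and column-corrected plate score outside the 99.7% band of the plate's sample wells, on either side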
# D1 PAM confirm: confirmation of human D1 dopamine receptor allosteric modulators; luminescence at 10 µM; shares compounds with D1 allo mod; hit rate 88% among 2,200; HEK293 D1 CRE-luciferase, dopamine EC30 potentiation; stronger effect = higher value; AID 642;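 active means luminescence in either of two replicates above the same-plate mean plus 3 SD of the low-dose dopamine control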
# D1 ag no DA: secondary test of D1 modulators: activity without dopamine | shares compounds with D1 allo mod | HEK293 D1 CRE-luciferase, luminescence, no dopamine; stronger effect = higher value | luminescence at 10 µM | hit rate 0.8% among 1,900 | AID 646; in the data active means luminescence above about 3900
# Isoprot counter: alters isoproterenol CRE-luciferase response in HEK293 cells; hit rate 63% among 2,200; AID 647; shares compounds with D1 allo mod; HEK293 D1 CRE-luciferase, isoproterenol EC30 counter-screen; calls only at 10 µM;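 active means luminescence in either replicate above plate mean of wells with a partly effective reference agonist dose plus 3 SD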;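 further: isoproterenol raises cAMP through native beta-adrenoceptor Gs so signal bypasses D1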
# Numbers without * were called inactive; i = inactive; nt = no result shown; + = active, no number.
SMILES,JNK3 blocker,SF-1 act,RORA act,HEK293 NFkB inh,D1 allo mod,D1 PAM confirm,D1 ag no DA,Isoprot counter
COc1ccc(-c2nn(C)c(=O)c3ccccc23)cc1CNS(C)(=O)=O,6.0,8.4,-27.4,10.1,1.68,nt,nt,nt
O=C(CSc1ncccn1)NCc1ccccc1,4.3,0.3,12.2,9.5,-0.665,nt,nt,nt
CCc1ccc(C(=O)NCC2COc3ccccc3O2)o1 (stereo not given),-2.8,24.9,18.1,-6.1,3.65*,7128,1732,i
Cc1c(S(=O)(=O)Nc2cccc(Cl)c2)c(=O)n(C)c(=O)n1C,-5.6,-7.5,-13.1,4.5,2.73*,6100,1648,i
COc1ccccc1-c1nnc2n1N=C(c1ccc(O)c(O)c1)CS2,-5.3,-66.6,-46.4,nt,22.9*,21320*,nt,+
CCn1c(=O)c2ccccc2n2c(SCC(=O)NCc3cccs3)nnc12,-1.2,-19.2,-4.0,5.5,4.69*,7672,1452,i
CC(C)OC(=O)CSc1nnc(-c2cnccn2)n1-c1ccc(Cl)cc1,5.2,-3.1,-2.5,20.7,3.4*,11484*,1664,i
O=C(Nc1c(C(=O)Nc2cccc(F)c2)oc2ccccc12)c1ccc2c(c1)OCO2,6.0,10.2,-7.5,16.2,-0.193,nt,nt,nt
CCOC(=O)c1c(N)nn(C(=O)C(C)C)c1-c1ccccc1,2.0,-1.7,15.9,12.6,6.8*,18276*,1576,+
Fc1ccc(-c2nnc3ccc(N4CCCC4)nn23)cc1,-4.1,-14.6,25.4,12.0,8.28*,11900*,1896,+
O=C(CSCCO)Nc1ccc(C2CCCCC2)cc1,-0.5,2.7,-7.6,-1.2,-1.32,nt,nt,nt
CCn1c(SCC(=O)Nc2cc(C)on2)nc2c(c1=O)SC(C)C2 (stereo not given),-3.4,7.2,-16.2,22.0,6.2*,6212*,1608,i
COc1ccccc1OCC(=O)Nc1ccc(S(=O)(=O)Nc2nc(C)cc(C)n2)cc1,2.7,-3.4,0.8,10.4,0.114,nt,nt,nt
Fc1cccc(-c2cc3nc4c(c(N5CCC6(CC5)OCCO6)n3n2)CCCC4)c1,nt,12.0,28.2,4.5,1.09,nt,nt,nt
COc1ccc(C2NC(=O)CS2)cc1OC (stereo not given),0.9,5.8,-5.3,16.6,5.76*,13168*,nt,+
CCOC(=O)c1ccc(Cn2c(-c3ccccc3)nnc2-c2ccccc2)o1,-8.9,-19.3,-3.2,14.0,0.772,nt,nt,nt
CN(C)S(=O)(=O)c1cccc(C(=O)Nc2cc(Cl)ccc2O)c1,-0.4,-6.7,-8.1,2.6,0.106,nt,nt,nt
CCCCCCn1c(CN2CCN(C(=O)OCC)CC2)nc2c1c(=O)n(C)c(=O)n2C,-1.1,-5.6,4.5,24.6,0.0117,nt,nt,nt
COc1ccc(OC)c(NC(=O)c2cnc3ccccn3c2=O)c1,-0.3,4.3,-5.6,4.8,nt,nt,nt,nt
CCOc1ccc(C(=O)Nc2nncs2)cc1OCC,-0.2,-6.9,-3.1,-2.1,10.2*,18420*,1592,+
CCOC(=O)c1cnc(-n2nc(C)cc2C)nc1NC(C)c1ccccc1 (stereo not given),3.0,-49.4,7.5,19.6,8.31*,9080*,1572,+
Cc1ncsc1CCSc1nc2ccccc2c(=O)n1C,9.3,9.9,-11.1,14.4,5.26*,10832*,nt,+
CC1(C)CC(=O)c2cc(OCC(=O)NCCCN3CCN(c4ccccc4F)CC3)ccc2O1,-9.9,-8.3,25.0,17.3,5.62*,6164*,nt,+
COc1cc(C)c(S(=O)(=O)n2ccc(C)n2)cc1C,nt,4.0,-4.5,11.1,nt,nt,nt,nt
Brc1ccc(-c2nnc3n2-c2ccccc2CC3)cc1,-0.6,-10.0,-10.5,1.0,3.9*,13056*,1744,+
COc1ccccc1NC(=O)CSc1ccc2nnc(-c3cccnc3)n2n1,1.6,-2.2,-15.5,23.8,2.5*,8024,1728,i
Cc1cc(C(=O)Cn2nnc3ccccc3c2=O)c(C)n1Cc1cccs1,0.0,-3.1,-21.5,-57.1,nt,nt,nt,nt

# Bioassay records: PubChem BioAssay, several laboratories
